The values that follow come from the RNAGym collection of RNA variant scans (doi:10.1126/science.aae0568).

Fewer inactive variants are shown than the library holds.

The labels stand for the following.
B1: tRNA (parent)
chain: GUUCCGUUGGCGUAAUGGUAACGCGUCUCCCUCCUAAGGAGAAGACUGCGGGUUCGAGUCCCGUACGGAACG

In the series the parent is B1. Put plainly: yeast fitness relative to wild type (ratio to wild type); higher = fitter; tRNA-Arg(CCU), competitive growth, 37 C, YPD. Put shortly:
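The tRNA-Arg(CCU) gene variants were made by chemical synthesis with a 3% per-site mutation rate at 69 sites and inserted at the native genomic locus of Saccharomyces cerevisiae. After pooling, the strains were competed in YPD at 37°C for 24 hours in six parallel replicates. Gene amplicons from the start population and each end population were read by 100-nucleotide paired-end sequencing, and Darwinian fitness relative to wild type was taken from genotype frequency changes. Genotypes needed ≥ 100 starting reads, and estimates < 0.5 were set to 0.5.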
As for G23C C24G C34G C46U U54G, the yeast fitness was at most 0.5. With G23A C30U, the yeast fitness came to 0.68. With G23A A36U, the yeast fitness came out at 0.536. For G23A A36C, the yeast fitness came out at 0.586. For C24A U26A C55A, the yeast fitness is at most 0.5. For the variant G23C C24G C34U G39A A45C, the yeast fitness was at most 0.5. As for G23C C27U C29U G51A, the yeast fitness worked out at 0.645.

Turning to G23A C62G, the yeast fitness came out at 0.782. With G23A C62U, the yeast fitness was determined as 0.781. In the case of C24A U26A, the yeast fitness turned out to be 0.57.

With C24A G44A U54C G56C, the yeast fitness was at most 0.5. As for G23C U26G C33G A45C, the yeast fitness was at most 0.5. For G23A C31U C33G A65G, the yeast fitness was at most 0.5. For the variant G23C C62G, the yeast fitness was 0.692. Turning to G23C A37G A42U G48C C49U, the yeast fitness was at most 0.5.

Regarding G23A C24U C61U, the yeast fitness was determined as 0.64.

As to C24A C27G U53C C55U, the yeast fitness was at most 0.5.

For the variant G23C C33G C46A C66A, the yeast fitness came to 0.596. In the case of C24A A43U G51C G52C, the yeast fitness is at most 0.5. As for G23A C30U G63A, the figure is at most 0.5. On to G23C G44C G68C, for which the yeast fitness was at most 0.5. Consider C24A C33A A37U G50C C61U, for which the yeast fitness was at most 0.5. For the variant G23A C30U A37C A57C, the yeast fitness is at most 0.5.

For the variant G23C G38A C61U, the yeast fitness was determined as 0.578. The figure for G23A A42U C61G U64A is at most 0.5; for C24A G25C it is 0.702; for G23A C46A G58A it is 0.566.

On to C24A C27G C29G G52C C62U, for which the yeast fitness turned out to be 0.567.

As to G23A U26C C29U C33G, the yeast fitness is at most 0.5. The figure for C24A C30U C55U is at most 0.5; for G23C G39C A42U G52U U53A it is at most 0.5. C24A A36G A43G: the yeast fitness is at most 0.5. In the case of G23A, the yeast fitness came to 0.741. For G23C, the yeast fitness came to 0.653.

With G23U, the yeast fitness came out at 0.779. The figure for C24A C27G C29A A70G is at most 0.5; for C24A U26G A43C U64C it is at most 0.5. Regarding G23A G38A G67C, the yeast fitness was at most 0.5. In the case of G23A U53C C66A, the yeast fitness was at most 0.5. For the variant C24A U26A C31A C62A, the yeast fitness was at most 0.5. In the case of C24A C61U, the yeast fitness came out at 0.718.

Turning to G23A U26A U28A C29G, the yeast fitness was at most 0.5.

As to C24A C31U C46U, the yeast fitness was found to be 0.785. As for G23A C29A C61U, the yeast fitness is at most 0.5. As for G23A C30U C55A G63A, the yeast fitness was at most 0.5. Consider G23A C33G C62A, for which the yeast fitness turned out to be 0.742.

On to C24A U59C, for which the yeast fitness was found to be 0.553. Turning to G23A C31U A70U, the yeast fitness worked out at 0.528.

As to C24A G67U, the yeast fitness worked out at 0.669. As to C24A G67A, the yeast fitness turned out to be 0.709.

In the case of C24A G67C, the yeast fitness turned out to be 0.74.

For the variant C24A C30U A45G, the yeast fitness is at most 0.5.

As for G23C C60G C61U, the yeast fitness was at most 0.5. For the variant G23A G25C G51A, the yeast fitness is 0.661. Consider G23A C49U, for which the yeast fitness was 0.735. For C24A A42G, the yeast fitness came out at 0.548.

On to G23C A42G, for which the yeast fitness stood at 0.575. As for G23C C29U A36C C49G A70U, the figure is 0.53; as for C24A U28C, 0.568; as for G23A C46A, 0.882. G23A C27U C34U A45C A70U: the yeast fitness was 0.57. Turning to G23A U35C, the yeast fitness turned out to be 0.572. With C24A G39A C60A C66U, the yeast fitness was at most 0.5.

On to G23A C30A U54C C55U, for which the yeast fitness was at most 0.5. Take G23C G68A A69U: the yeast fitness was at most 0.5. As for G23C C33A G50C G58C, the yeast fitness is at most 0.5. For G23A A40U A70G, the yeast fitness worked out at 0.537. For the variant G23C C29A C66U, the yeast fitness was at most 0.5. For G23C C31A C62U A70G, the yeast fitness is at most 0.5.

Regarding G23A U47C C49U, the yeast fitness was at most 0.5. For the variant C24A C31G, the yeast fitness was 0.625. The figure for C24A C31U is 0.754; for C24A C31A it is 0.603. As for C24A G48C A70U, the yeast fitness was at most 0.5. In the case of C24A A36G A42G A43G G48A, the yeast fitness is at most 0.5.

As for C24A C62U A70U, the yeast fitness worked out at 0.543.

As to C24A C62U A70C, the yeast fitness is at most 0.5. The figure for C24A C27U A40U G44C A57U G67C is at most 0.5. In the case of G23C U26A C29G A36U, the yeast fitness worked out at 0.68. Consider C24A U32A G50C, for which the yeast fitness is at most 0.5. As for C24A U26G A43C C60U C62G G63A C66G A69G, the yeast fitness is at most 0.5. Turning to C24A A43C, the yeast fitness was 0.55. In the case of C24A A43G, the yeast fitness is 0.597. The figure for G23C C27A A57U is at most 0.5; for G23A U26G A65C it is at most 0.5. On to G23A C27U, for which the yeast fitness is 0.706. For the variant C24A C33G, the yeast fitness is 0.705.

Take C24A C33A: the yeast fitness stood at 0.587. With C24A C33U, the yeast fitness was found to be 0.601. In the case of G23A U59C, the yeast fitness stood at 0.799. In the case of G23C C24G U32G A42C G44A G51C C60U, the yeast fitness is at most 0.5. Take G23A C29G G52C: the yeast fitness was at most 0.5.

On to G23C C24A G50A A70U, for which the yeast fitness was at most 0.5. In the case of C24A U32A C55A G68C, the yeast fitness is at most 0.5. As for C24A C33A C49U U54G G56A, the yeast fitness is at most 0.5. With G23A C29U C31U A42G, the yeast fitness is at most 0.5. Regarding G23C A65G C66A, the yeast fitness was at most 0.5. Consider C24A U35G G52A U64A, for which the yeast fitness is 0.514.

As for C22U U54C G67A, the yeast fitness is at most 0.5. As to G23C U26C A37G A40G A42G U64C, the yeast fitness was at most 0.5. As to G23C U28A, the yeast fitness was found to be 0.559. Regarding G23A A36G C55G G63A A69U, the yeast fitness is at most 0.5.

For G23C A42U A43G A65U, the yeast fitness was at most 0.5. As for C24A C61A G67A, the yeast fitness was at most 0.5. In the case of G23A A42G A45U G63C U64C A65G, the yeast fitness was at most 0.5. With C24A U32C G39C A70C, the yeast fitness was at most 0.5.

Consider G23C C27U G56A G63C, for which the yeast fitness turned out to be 0.573.

In the case of G23C C24U A57C G63A C66G, the yeast fitness is at most 0.5. On to C22U U53C G68C, for which the yeast fitness was at most 0.5.

Turning to C24A U26A C31A, the yeast fitness came to 0.544. On to G23C C24U A37C G50C, for which the yeast fitness is at most 0.5. With G23A C34U C66U, the yeast fitness came to 0.586. Regarding G23C G41A, the yeast fitness is 0.716.

As to C24A C29A A40U A43G C49G, the yeast fitness is at most 0.5. As to G23C U28A A65G, the yeast fitness was at most 0.5.

Turning to C24A C29G U32G G38A U47A, the yeast fitness was at most 0.5.

C24A C33A C49U U54G A70C: the yeast fitness is at most 0.5. As for C22U U54C C66G, the figure is at most 0.5. G23A C29U C33G A42G: the yeast fitness is at most 0.5. On to C24A A45G G50A, for which the yeast fitness was at most 0.5. G23C U32A C66U: the yeast fitness was at most 0.5. As for C24A C33G C34U G58C C62U, the yeast fitness was at most 0.5. In the case of G23A A57G, the yeast fitness was found to be 0.715. Regarding G23C G63A, the yeast fitness was determined as 0.51. Regarding G23C G63C, the yeast fitness was 0.594. Consider G23C U28C C46G C62G, for which the yeast fitness is at most 0.5. The figure for C24A C60G is 0.51. For G23C C24U A37C U53C, the yeast fitness was at most 0.5. For G23A U47A U64A, the yeast fitness was at most 0.5. For G23C G56A A70U, the yeast fitness was at most 0.5.

As for G23A G51A C66U, the yeast fitness is at most 0.5.

For the variant G23A A57C C62G, the yeast fitness stood at 0.625. Regarding G23U G52A C55A U64A, the yeast fitness is at most 0.5.

G23C C29G A43U G50A A70U: the yeast fitness was at most 0.5. Consider G23C G41C G68A, for which the yeast fitness was at most 0.5. As for C24A U47G G58A C62A, the figure is at most 0.5.

C24A C29U C61G: the yeast fitness was at most 0.5. On to G23A C66U, for which the yeast fitness was 0.824. As to G23A C66G, the yeast fitness was found to be 0.659.

For the variant G23A C66A, the yeast fitness amounted to 0.535. With G23C C30G A37U A45C C46G, the yeast fitness was at most 0.5.

Turning to G23A A40G C46G, the yeast fitness is at most 0.5.

For G23A C29U C30A A42U U53A, the yeast fitness was at most 0.5. With G23A G63A, the yeast fitness is 0.7.

With G23A A70U, the yeast fitness worked out at 0.854. In the case of G23A A70G, the yeast fitness came to 0.689. G23C C49G G51C G52A: the yeast fitness was at most 0.5.

Turning to G23C G41C C66U, the yeast fitness is at most 0.5. The figure for C24A A43U U59A C61U is at most 0.5; for G23C C31A C62A it is 0.527; for G23C C31G G50A it is at most 0.5. The figure for G23C C29G G63C C66G is at most 0.5; for G23A C49A G58A it is at most 0.5; for G23C C30G it is 0.511. The figure for G23A C31G A45C G52C is at most 0.5.

In the case of G23C U26C C46G C55U, the yeast fitness is at most 0.5. G23C G50C G52A: the yeast fitness was 0.698. Turning to G23C C60A A70U, the yeast fitness came to 0.536. The figure for C24A A36U C55A is at most 0.5; for C24A U26G A43C C62G G63A C66G A69G it is 0.531. In the case of G23C C31U, the yeast fitness stood at 0.579. For the variant G23A A36C U47C G48C, the yeast fitness was at most 0.5. The figure for G23C C49G G63A is at most 0.5. Regarding G23C C49A U59C G67A A69G, the yeast fitness is at most 0.5.

As for C24A A42G U47C U59C, the yeast fitness is at most 0.5. Consider G23C U54C, for which the yeast fitness was determined as 0.502. The figure for G23A G48C C55G is at most 0.5.
